Test system: UACC-903
Experiment: Cytotoxicity against human UACC-903 cells assessed as decrease in cell viability after 24 hrs by MTS assay
Type: functional, cell-based
Details: not given
How it was run: (§1)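 Cells in DMEM with 10% FBS at 37 °C and 5% CO2 were plated at 5×10^3 per well and grown 24 h. They were then exposed 24 or 72 h to 0.5, 1, 5, 10, 25 and 50 µM, with final DMSO 0.5% and DMSO controls. MTS/PMS was added for 4 h at 37 °C. A492 was read with the medium blank subtracted and expressed as % of control. IC50 was taken from three independent experiments (mean ± S.E.).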

| Compound | Activity |
| --- | --- |
| O=C1c2cccc3cc([N+](=O)[O-])cc(c23)C(=O)N1CCN=C=S | Dose-dependent effect |

Test system: A375-S2
Experiment: Cytotoxicity against human A375-S2 cells assessed as decrease in cell viability after 24 hrs by MTS assay
Type: functional, cell-based
Details: not given
How it was run: as §1

| Compound | Activity |
| --- | --- |
| O=C1c2cccc3cc([N+](=O)[O-])cc(c23)C(=O)N1CCN=C=S | Dose-dependent effect |

Test system: 1205Lu
Experiment: Cytotoxicity against human 1205 Lu cells assessed as decrease in cell viability after 24 hrs by MTS assay
Type: functional, cell-based
Details: not given
How it was run: as §1

| Compound | Activity |
| --- | --- |
| O=C1c2cccc3cc([N+](=O)[O-])cc(c23)C(=O)N1CCN=C=S | Dose-dependent effect |

Test system: UACC-903
Experiment: Cytotoxicity against human UACC-903 cells assessed as decrease in cell viability after 72 hrs by MTS assay
Type: functional, cell-based
Details: not given
How it was run: as §1

| Compound | Activity |
| --- | --- |
| O=C1c2cccc3cc([N+](=O)[O-])cc(c23)C(=O)N1CCN=C=S | Dose-dependent effect |

Test system: A375-S2
Experiment: Cytotoxicity against human A375-S2 cells assessed as decrease in cell viability after 72 hrs by MTS assay
Type: functional, cell-based
Details: not given
How it was run: as §1

| Compound | Activity |
| --- | --- |
| O=C1c2cccc3cc([N+](=O)[O-])cc(c23)C(=O)N1CCN=C=S | Dose-dependent effect |

Test system: 1205Lu
Experiment: Cytotoxicity against human 1205 Lu cells assessed as decrease in cell viability after 72 hrs by MTS assay
Type: functional, cell-based
Details: not given
How it was run: as §1

| Compound | Activity |
| --- | --- |
| O=C1c2cccc3cc([N+](=O)[O-])cc(c23)C(=O)N1CCN=C=S | Dose-dependent effect |

Test system: UACC-903
Experiment: Cytotoxicity against human UACC-903 cells after 24 hrs by MTS assay
Type: functional, cell-based
Details: UACC-903, 24 h
How it was run: as §1

| Compound | IC50 |
| --- | --- |
| O=C1c2cccc3cc([N+](=O)[O-])cc(c23)C(=O)N1CCN=C=S | 8.38 µM |

Test system: not listed separately
Experiment: Cytotoxicity against human A375-S2 cells after 24 hrs by MTS assay
Type: functional, cell-based
Details: A375-S2, 24 h
How it was run: as §1

| Compound | IC50 |
| --- | --- |
| O=C1c2cccc3cc([N+](=O)[O-])cc(c23)C(=O)N1CCN=C=S | 7.88 µM |

Test system: not listed separately
Experiment: Cytotoxicity against human SK-MEL-37 cells after 24 hrs by MTS assay
Type: functional, cell-based
Details: not given
How it was run: as §1

| Compound | IC50 |
| --- | --- |
| O=C1c2cccc3cc([N+](=O)[O-])cc(c23)C(=O)N1CCN=C=S | 2.88 µM |

Test system: not listed separately
Experiment: Cytotoxicity against human 1205 Lu cells after 24 hrs by MTS assay
Type: functional, cell-based
Details: not given
How it was run: as §1

| Compound | IC50 |
| --- | --- |
| O=C1c2cccc3cc([N+](=O)[O-])cc(c23)C(=O)N1CCN=C=S | 5.82 µM |

Test system: UACC-903
Experiment: Cytotoxicity against human UACC-903 cells after 72 hrs by MTS assay
Type: functional, cell-based
Details: UACC-903, 72 h
How it was run: as §1

| Compound | IC50 |
| --- | --- |
| O=C1c2cccc3cc([N+](=O)[O-])cc(c23)C(=O)N1CCN=C=S | 5.5 µM |

Test system: not listed separately
Experiment: Cytotoxicity against human A375-S2 cells after 72 hrs by MTS assay
Type: functional, cell-based
Details: A375-S2, 72 h
How it was run: as §1

| Compound | IC50 |
| --- | --- |
| O=C1c2cccc3cc([N+](=O)[O-])cc(c23)C(=O)N1CCN=C=S | 2.81 µM |

Test system: not listed separately
Experiment: Cytotoxicity against human SK-MEL-37 cells after 72 hrs by MTS assay
Type: functional, cell-based
Details: not given
How it was run: as §1

| Compound | IC50 |
| --- | --- |
| O=C1c2cccc3cc([N+](=O)[O-])cc(c23)C(=O)N1CCN=C=S | 1.73 µM |

Test system: not listed separately
Experiment: Cytotoxicity against human 1205 Lu cells after 72 hrs by MTS assay
Type: functional, cell-based
Details: not given
How it was run: as §1

| Compound | IC50 |
| --- | --- |
| O=C1c2cccc3cc([N+](=O)[O-])cc(c23)C(=O)N1CCN=C=S | 3.91 µM |

Test system: UACC-903
Experiment: Induction of apoptosis in human UACC-903 cells assessed as early apoptotic cells at 1 uM after 24 hrs using annexin-V-PE/7-AAD double staining by flow cytometry
Type: functional
Details: not given
How it was run: (§2)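 UACC 903 cells were exposed 24 h at 37 °C to 1, 5 or 25 µM, with DMSO as control. Cells were harvested, washed twice in cold PBS and resuspended at 1×10^6 cells/mL in binding buffer. They were stained with 7-AAD plus PE Annexin V for 20 min at room temperature in the dark and run by flow cytometry within 1 h. Gating: double-negative live, 7-AAD+ dead, Annexin V+/7-AAD− early apoptotic. Three separate experiments.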

| Compound | Activity |
| --- | --- |
| O=C1c2cccc3cc([N+](=O)[O-])cc(c23)C(=O)N1CCN=C=S | 17.9% |

Test system: UACC-903
Experiment: Induction of apoptosis in human UACC-903 cells assessed as late apoptotic cells at 1 uM after 24 hrs using annexin-V-PE/7-AAD double staining by flow cytometry
Type: functional
Details: not given
How it was run: as §2

| Compound | Activity |
| --- | --- |
| O=C1c2cccc3cc([N+](=O)[O-])cc(c23)C(=O)N1CCN=C=S | 7.83% |

Test system: UACC-903
Experiment: Induction of apoptosis in human UACC-903 cells assessed as non-viable cells at 1 uM after 24 hrs using annexin-V-PE/7-AAD double staining by flow cytometry
Type: functional
Details: not given
How it was run: as §2

| Compound | Activity |
| --- | --- |
| O=C1c2cccc3cc([N+](=O)[O-])cc(c23)C(=O)N1CCN=C=S | 1.39% |

Test system: UACC-903
Experiment: Induction of apoptosis in human UACC-903 cells assessed as viable cells at 1 uM after 24 hrs using annexin-V-PE/7-AAD double staining by flow cytometry
Type: functional
Details: UACC-903, 24 h, read-out: Activity
How it was run: as §2

| Compound | viability at 1 µM |
| --- | --- |
| O=C1c2cccc3cc([N+](=O)[O-])cc(c23)C(=O)N1CCN=C=S | 72.9% |
